# Source: PubChem
# FLuc act counter: FLuc activators, initial screening, artefact control for FLuc-dependent activation tests, biochemical, ATPlite luminescence | AID 1027, 2008 | ATPlite luciferase biochemical, 10 min; 0 = ATP-free wells, 1 = DMSO control | Luciferin 4-monooxygenase (Photinus pyralis), P08659 | 200,000 tested, under 10 active | activation factor at 10 µM;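 active = luciferase activation factor, scaled between plate controls, of at least 2 with compound at 10 µM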
# Target sequence (P08659 whole entry, looked up): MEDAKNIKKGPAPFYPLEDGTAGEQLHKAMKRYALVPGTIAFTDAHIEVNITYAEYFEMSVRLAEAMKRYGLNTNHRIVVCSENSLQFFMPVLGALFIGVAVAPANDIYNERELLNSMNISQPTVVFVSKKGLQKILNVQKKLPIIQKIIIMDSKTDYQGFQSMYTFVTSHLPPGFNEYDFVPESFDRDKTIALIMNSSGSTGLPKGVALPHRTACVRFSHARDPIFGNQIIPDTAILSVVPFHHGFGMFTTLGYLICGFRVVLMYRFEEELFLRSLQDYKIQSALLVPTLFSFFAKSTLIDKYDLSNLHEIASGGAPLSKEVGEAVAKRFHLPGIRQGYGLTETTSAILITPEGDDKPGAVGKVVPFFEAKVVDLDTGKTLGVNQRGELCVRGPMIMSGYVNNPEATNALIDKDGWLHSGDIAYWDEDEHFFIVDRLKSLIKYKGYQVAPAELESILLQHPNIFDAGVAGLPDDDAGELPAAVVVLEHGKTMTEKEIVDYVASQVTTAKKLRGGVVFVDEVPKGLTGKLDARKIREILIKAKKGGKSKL
#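 System: cell-free luciferase reagent; medium: PBS as buffer for the ATP substrate; doses: test compounds dosed from 2 mM stocks in 100% DMSO; incubation: 10 min, room temperature; measured by: luminescence from luciferase reaction; read-out: luciferase activation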
# APP 5'UTR act: activators of APP 5'UTR luciferase reporter, primary screen, SH-SY5Y cells; SH-SY5Y APP 5'UTR luciferase reporter, luminescence; zero percent = DMSO vehicle wells; activation, % at 2 µM; 1% of 190,000 active; AID 1276, 2008;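 active = activation above a set limit, based on mean plus 3 SD of controls, cut at about 140% in these data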
# FLuc inhib CS: firefly luciferase enzyme inhibitors, primary screen, artefact control for luciferase-based inhibitor screens, biochemical, luminescence, ATPLite. 1.5% of 200,000 active. 10 min. Luciferin 4-monooxygenase (Photinus pyralis), P08659. inhibition, % at 10 µM;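 active = inhibition above about 50% when tested at 10 µM, limit read from the data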
# STAT1 act: STAT1 signaling activators, primary screen, cell-based, HTS, luciferase reporter; activation (% of control), % at 5.5 µM; NIH 3T3 STAT1-luciferase reporter, IFN-gamma, luminescence; 100% = IFN-gamma alone, no compound; 2.6% of 200,000 active; AID 932, 2007;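 active = activation above the screen-wide mean activation plus 3 SD, cut at about 130% in these data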
# sdo1 growth: growth rescue of sdo1-depleted yeast, primary screen, S. cerevisiae, bone marrow failure model; S. cerevisiae sdo1-depleted JHY4D growth rescue, OD600 30 h; stronger effect = higher value; pdr5 snq2 efflux-pump mutant strain; z-score at 10 µM; 0.21% of 140,000 active; AID 817, 2007;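 active = z-score above 3 at both the 24 hr and the 30 hr optical density reads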
# NF-kB neuron act: activators of NF-kB expression in neurons, primary screen, cell-based, HTS; human neuronal cells, NF-kB reporter expression; stronger effect = higher value; fold change at 12.5 µM; 1.6% of 190,000 active; AID 1239, 2008; in the data active = fold change above about 3.3
# Hits are given with their value; . = inactive; / = not tested or not shown. An excerpt weighted towards active compounds, which were near 4.3% of everything screened.
SMILES,FLuc act counter,APP 5'UTR act,FLuc inhib CS,STAT1 act,sdo1 growth,NF-kB neuron act
CCCc1ccc(-c2ccc(/C=C/C(=O)O)cc2)nc1,.,.,86,.,.,.
CCc1cc2ccc(C)cc2nc1SCC(=O)Nc1cc(C)on1,.,.,.,.,/,.
CC(C)c1ccc(NC(=S)NC2CCCCCC2)cc1,.,.,.,140,/,.
CC(=O)c1c(C)[nH]c(C2=NNC(=NC(C)(C)C)SC2)c1C,.,.,.,.,/,.
Cc1nn(Cc2ccccc2Cl)c(C)c1NC(=O)CSc1n[nH]c(C)c1[N+](=O)[O-],.,.,.,.,.,.
Cc1cccc(/C(N)=N/OC(=O)CCC2CCCCC2)c1,.,.,54,.,.,.
CCc1cc2cc(C)ccc2nc1SCC(=O)Nc1cc(C)on1,.,.,.,.,.,3.3
Cc1[nH]n(-c2ccccc2)c(=O)c1C=Nc1cnc2ccccc2c1,.,.,.,.,.,.
O=C(/C=C\Nc1ccc2c(c1)OCO2)c1cccs1,.,177.6,96.0,.,/,6.31
Clc1ccc2[nH]c(-c3ccccc3)cc2c1,.,.,.,138.0,.,3.93
O=C(OCC(F)(F)F)c1cccc(COc2ccc3ccccc3c2)c1,.,.,.,.,.,8.1
Cn1nc(-c2ccc(C(=O)O)cc2)c2ccccc2c1=O,.,.,.,.,.,.
CC(=O)Nc1ccc(-c2cn3cc(C)ccc3n2)cc1,.,149,84,130,.,5.9
NC(=O)c1c(NC(=O)c2ccco2)sc2c1CCC2,.,.,.,149.6,.,.
Cc1ccccc1S(=O)(=O)Cc1ccc(C(=O)NCc2ccc(F)cc2)o1,.,.,.,.,/,.
Cc1csc(NC(=O)c2cccs2)n1,.,.,.,.,.,.
NC(=O)c1c(NC(=O)c2ccncc2)sc2c1CCCC2,.,.,.,.,/,.
CC(=O)N(C)Cc1ccc(C(=O)CCl)cc1,.,.,.,.,/,3.8
CC1(C)CC(=O)c2c(O)cc(OCc3ccc([N+](=O)[O-])cc3)cc2O1,.,.,.,.,.,.
COc1cccc(C2Cc3ccccc3C(=O)O2)c1 (configuration not stated),.,.,.,.,.,.
COc1ccc(C(=O)Nc2cnc3ccccn3c2=O)cc1,.,.,.,139.5,/,.
COc1ccc(C(=O)NCc2nnc(SCC(=O)N3CCCCC3)o2)cc1OC,.,.,.,.,.,.
CC(C)C(=O)Nc1cccc(C(=O)Nc2ccccc2C(=O)O)c1,.,.,61,.,.,.
CCc1ccc(N2CC(C(=O)N/N=C/c3cc([N+](=O)[O-])ccc3O)CC2=O)cc1 (configuration not stated),.,.,.,.,/,.
COc1cc(/C=N/NC(=O)c2ccoc2C)cc(OC)c1O,.,.,.,135,.,.
SMILES,FLuc act counter,APP 5'UTR act,FLuc inhib CS,STAT1 act,sdo1 growth,NF-kB neuron act
Cc1cc(SCCOc2ccccc2)nc(N)n1,.,.,.,129,.,.
COc1ccc(C(=O)/C=C/Nc2cc(C)on2)cc1,.,.,.,138.9,.,4.27
COc1ccc(Nc2nc(N)nc(CSC(=S)N3CCN(C)CC3)n2)cc1,.,.,.,.,/,.
O=C(c1cc([N+](=O)[O-])ccc1Cl)N1CCN(Cc2ccc3c(c2)OCO3)CC1,.,.,.,.,/,.
O=C(N/N=C/c1ccc[nH]1)c1ccc2c(c1)OCO2,.,.,73,.,/,.
CCc1nc2ccc(C(=O)O)cc2nc1CC,.,.,.,.,.,6.1
C(=C\c1nnc2c3ccccc3ncn12)/c1ccccc1,.,.,.,148,.,.
COc1ccc2nc(NC(=O)CSc3nnc(-c4ccoc4C)n3C)sc2c1,.,.,59.9,130.3,.,.
O=C(O)C1CCCCC1C(=O)Nc1cccc2ccccc12 (configuration not stated),.,.,.,143,.,.
CC(C)(C)OC(=O)N[C@@H](CC(=O)OCc1ccccc1)C(=O)O,.,.,.,.,/,/
O=C(COc1cccc2ccccc12)N1c2ccccc2CCc2ccccc21,.,.,.,.,.,.
C=CCn1c(-c2ccc(C)cc2)nc2ccccc21,.,.,.,.,.,.
COc1ccc(/C=N/NC(=O)c2ccoc2C)cc1COc1c(C)cccc1C,.,.,.,.,.,.
Cc1ccc(-c2nc(N/N=C/c3ccccc3[N+](=O)[O-])c3ccccc3n2)cc1,.,.,64,.,.,.
Cc1cccc(/C=N/Nc2ccc3ccccc3n2)c1,.,.,91.0,.,/,.
Cc1ccc(/C(N)=N/OC(=O)CCC2CCCCC2)cc1,.,.,.,.,.,.
O=Cc1ccc(OCc2cccc(C(F)(F)F)c2)cc1O,.,.,.,.,/,.
O=C(c1ccc(COc2ccc3c(c2)CCC3)o1)N1CCN(c2ccccc2)CC1,/,.,/,.,/,/
CN(C)c1ccc(C=Nc2ccccc2)cc1,.,.,.,.,.,.
O=C(COc1ccccc1)Nc1nccs1,.,.,.,.,.,.
CCCCCCCCCCOC(=O)NC1CCS(=O)(=O)C1 (configuration not stated),.,.,.,.,/,.
O=C(O)c1cccc(COc2ccc(CO)cc2Cl)c1,.,/,85,/,.,.
C(=N\n1cnnc1)/c1ccc(N2CCOCC2)cc1,.,.,.,.,.,.
CC1CCC(NC(=O)c2cnccn2)CC1 (configuration not stated),.,.,.,.,.,.
O=C(NC(=S)Nc1ccc(N2CCOCC2)c(Cl)c1)c1cccs1,.,.,.,.,/,.
SMILES,FLuc act counter,APP 5'UTR act,FLuc inhib CS,STAT1 act,sdo1 growth,NF-kB neuron act
CC(=O)c1cccc(NC(=S)NC(=O)c2ccc(C)cc2Cl)c1,.,.,.,131.1,/,.
CCOc1ccc(OCc2cccc(C(=O)O)c2)cc1,.,/,93,/,.,12
C=CCN=Cc1c(C)[nH]n(-c2ccccc2)c1=O,.,.,.,.,/,11
C/C(=N\NC(=O)c1ccccc1C)c1ccc(NC(=O)c2cccs2)cc1,.,.,.,.,.,.
C1=Nc2ccccc2CN1c1ccccc1,.,.,.,130.2,.,.
CCOc1ccc(N=Nc2c(=O)[nH]n3c(=O)cc(C)[nH]c23)cc1,.,.,64.2,.,.,.
O=C(NNc1nc2cc3c(cc2s1)OCO3)c1cccc(F)c1,.,.,.,.,.,.
CCOC(=O)CSc1nc2ccc(N)cc2s1,.,.,.,.,.,.
Cc1nn(C)c(Cl)c1CN1CCN(CC(C)C)C(CCO)C1 (configuration not stated),.,.,.,.,/,.
C=CCn1nc([N+](=O)[O-])nc1Sc1cccc2cccnc12,.,.,.,.,.,3.5
